For test [1], the system named is Mus musculus. Briefly: Evaluation of ILS percentage of mice upon intraperitoneal injection of VBL and/or oral administration on days 1-4 and 6-8 at a concentration of 10 mg/kg. The class given is functional. The gist of the method:
(§1)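 Female CD2F1 mice, 5 per group, were inoculated i.p. with 1.0 × 10^6 P388/ADR cells on day 0. VBL was given by i.p. injection and/or the test agent orally on days 1-4 and 6-8. Read-out was survival days (average ± SD) and ILS (%) against the untreated group, with P < 0.05 by Student's t-test or a two-sample test with Welch's correction.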

Test [2] has as its system P388/S. Briefly: In vitro evaluation for the inhibitory activity against drug sensitive P388 cells (P388/S) cells at a concentration of 1.0 uM. The class given is functional, cell-based. The following applies: Mus musculus. The gist of the method: (§2)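 P388/S and P388/ADR murine leukemia cells are maintained by weekly intraperitoneal passage in female CDF1 mice. For the assay they are seeded at 10^5 cells/mL in RPMI-1640 with 10% FCS, 20 μM β-mercaptoethanol and 100 μg/mL kanamycin. Vinblastine is given with or without modulator (0–5.0 μM; DMSO final 0.25%) for 48 h. Growth is read by MTT and vinblastine IC50 is reported.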

Test [3] concerns P388/ADR. Briefly: Relative increase in inhibitory activity against multidrug resistant P388 cells (P388/ADR) cells at a concentration of 5.0 uM in presence of vinblastine. Type of test: functional, Mus musculus. The gist of the method:
(§3)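 Same 48 h MTT growth assay in P388/S or P388/ADR cells at 10^5 cells/mL. Vinblastine IC50 is found alone and with modulator at 1.0, 2.5 or 5.0 μM. The value is the relative increase in vinblastine growth-inhibitory effect, taken as the fold change in IC50 from the combined treatment.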

Test [4] has as its system P388/ADR. Put plainly: Inhibitory activity against multidrug resistant P388 cells (P388/ADR) cells at a concentration of 2.5 uM in presence of adriamycin. The following applies: Mus musculus.
Test [5] deals with P388/ADR. Briefly: In vitro for the inhibitory activity against multidrug resistant P388 cells (P388/ADR) cells at a concentration of 5 uM. The class given is functional, cell-based. The following applies: Mus musculus. The essentials: as §2
Test [6] deals with P388/ADR. Put plainly: In vitro for the inhibitory activity against multidrug resistant P388 cells (P388/ADR) cells at a concentration of 1.0 uM. The following applies: Mus musculus. Type of test: functional, cell-based. The essentials: as §2
For test [7], the system named is Mus musculus. Put plainly: Evaluation of Survival of mice upon intraperitoneal injection of VBL and/or oral administration on days 1-4 and 6-8 at a concentration of 10 mg/kg. The class given is functional. The gist of the method: as §1
The subject of test [8] is P388/ADR. Put plainly: Inhibitory activity against multidrug resistant P388 cells (P388/ADR) cells at a concentration of 2.5 uM in presence of cisplatin. The following applies: Mus musculus.
The test system of test [9] is P388/ADR. Put plainly: In vitro for the inhibitory activity against multidrug resistant P388 cells (P388/ADR) cells at a concentration of 0 uM. The following applies: Mus musculus. The class given is functional, cell-based. The essentials:
as §2

For test [10], the system named is P388/S. Briefly: In vitro evaluation for the inhibitory activity against drug sensitive P388 cells (P388/S) cells at a concentration of 2.5 uM. The class given is functional, cell-based. Particulars: Mus musculus. The gist of the method:
as §2

For test [11], the system named is P388/S. Put plainly: Inhibitory activity against drug sensitive P388 cells (P388/S) cells in presence of adriamycin. Type of test: functional, cell-based. The following applies: Mus musculus. The gist of the method:
(§4)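 P388/S or P388/ADR cells at 10^5 cells/mL in RPMI-1640/10% FCS medium. They receive graded adriamycin, mitomycin C or cisplatin, alone or together with 2.5 μM modulator, for 48 h (DMSO final 0.25%). Growth is read by MTT and the antitumor-drug IC50 is reported.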

Test [12] has as its system Mus musculus. Put plainly: Evaluation of ILS percentage of mice upon intraperitoneal injection of VBL / oral administration on days 1-4 and 6-8 at a concentration of 40 mg/kg. The class given is functional. The essentials:
as §1

In test [13] the test system is P388/ADR. Put plainly: Inhibitory activity against multidrug resistant P388 cells (P388/ADR) cells at a concentration of 2.5 uM in presence of mitomycin C. The following applies: Mus musculus.
Test [14] concerns P388/S. Briefly: Relative increase in inhibitory activity against drug sensitive P388 cells (P388/S) cells at a concentration of 2.5 uM in presence of vinblastine. The class given is functional, Mus musculus. The essentials: as §3
Test [15] has as its system P388/ADR. Briefly: Relative increase in inhibitory activity against multidrug resistant P388 cells (P388/ADR) cells at a concentration of 2.5 uM in presence of vinblastine. Type of test: functional, Mus musculus. The essentials:
as §3

Test [16] concerns P388/S. Put plainly: In vitro evaluation for the inhibitory activity against drug sensitive P388 cells (P388/S) cells at a concentration of 0 uM. The class given is functional, cell-based. The following applies: Mus musculus. The gist of the method: as §2
In test [17] the test system is Mus musculus. Briefly: Evaluation of ILS percentage of mice upon intraperitoneal injection of VBL / oral administration on days 1-4 and 6-8 at a concentration of 20 mg/kg. The class given is functional. The essentials: as §1
Test [18] concerns P388/ADR. Put plainly: Relative increase in inhibitory activity against multidrug resistant P388 cells (P388/ADR) cells at a concentration of 1.0 uM in presence of vinblastine. Type of test: functional, Mus musculus. The essentials: as §3
Test [19] relates to Mus musculus. Briefly: Evaluation of Survival of mice intraperitoneal injection of VBL and/or oral administration on days 1-4 and 6-8 at a concentration of 40 mg/kg in mice. The class given is functional. The essentials: as §1
The subject of test [20] is P388/S. Briefly: Inhibitory activity against drug sensitive P388 cells (P388/S) cells in presence of cisplatin. Type of test: functional, cell-based. Particulars: Mus musculus. The essentials:
as §4

The test system of test [21] is Mus musculus. Put plainly: Evaluation of Survival of mice upon intraperitoneal injection of VBL and/or oral administration on days 1-4 and 6-8 at a concentration of 20 mg/kg. The class given is functional. The gist of the method:
as §1

Test [22] deals with P388/S. Put plainly: Inhibitory activity against drug sensitive P388 cells (P388/S) cells in presence of mitomycin C. The following applies: Mus musculus. Type of test: functional, cell-based. The gist of the method:
as §4

Test [23] deals with P388/S. Briefly: Relative increase in inhibitory activity against drug sensitive P388 cells (P388/S) cells at a concentration of 5.0 uM in presence of vinblastine. The class given is functional, Mus musculus. The gist of the method: as §3
Test [24] relates to P388/S. Put plainly: Relative increase in inhibitory activity against drug sensitive P388 cells (P388/S) cells at a concentration of 1.0 uM in presence of vinblastine. The class given is functional, Mus musculus. The essentials: as §3
For test [25], the system named is P388/S. Put plainly: In vitro evaluation for the inhibitory activity against drug sensitive P388 cells (P388/S) cells at a concentration of 5.0 uM. Type of test: functional, cell-based. Particulars: Mus musculus. The gist of the method: as §2
Test [26] concerns P388/ADR. Briefly: In vitro for the inhibitory activity against multidrug resistant P388 cells (P388/ADR) cells at a concentration of 2.5 uM. The following applies: Mus musculus. The class given is functional, cell-based. The essentials:
as §2

In test [27] the test system is P388/S. Briefly: Evaluation of inhibitory activity and cisplatin against drug sensitive P388 cells (P388/S) cells. Type of test: functional, cell-based, Mus musculus. The following applies: p388/s. The gist of the method: as §4
For test [28], the system named is P388/ADR. Briefly: Evaluation of inhibitory activity and cisplatin against multidrug resistant P388 cells (P388/ADR) cells. The class given is functional, cell-based, Mus musculus. The essentials: as §4
The test system of test [29] is P388/S. Put plainly: Evaluation of inhibitory activity against drug sensitive P388 cells (P388/S) cells. The class given is functional, cell-based, Mus musculus. The essentials: as §2
Test [30] concerns P388/ADR. Put plainly: Evaluation of inhibitory activity against multidrug resistant P388 cells (P388/ADR) cells. Type of test: functional, cell-based, Mus musculus. The following applies: p388/adr. The gist of the method:
as §2

One may read the ILS as how much longer treated animals lived than controls. One may read the IC50 as the concentration at which inhibition is half-maximal. Consider `CC[C@]1(O)C[C@H]2CN(CCc3c([nH]c4ccccc34)[C@@](C(=O)OC)(c3cc4c(cc3OC)N(C)[C@H]3[C@@](O)(C(=O)OC)[C@H](OC(C)=O)[C@]5(CC)C=CCN6CC[C@]43[C@@H]65)C2)C1.CSC1=NC(=O)N(Cc2ccc(Cl)cc2)CCN1Cc1ccc(Cl)cc1`, for which, in test [1], the ILS at 10 mg/kg amounted to 20.8%. For the same compound, the IC50 turned out to be 0.9 nM in test [2]; 90 nM in test [4]; 2.2 nM in [5]; 23 nM in test [6]; 51 nM in [8]; 70 nM in [9]. The IC50 was 0.7 nM in [10]; 13 nM in [11]; 264 nM in test [13]; 1.7 nM in test [16]; 72 nM in [20]; 44 nM in [22]. Further, the IC50 in test [25] turned out to be 0.4 nM; in [26], 6.2 nM. In addition, the Relative activity in [3] was 23; in [14] it was 2.4; in test [15], 11; in test [18], 3.2; in [23], 4.3; in test [24] it was 1.9. Also, the results for the Survival days in test [7], in [19] and in test [21] were 11.6, 14 and 13.2, respectively. In addition, the ILS at 40 mg/kg in [12] amounted to 45.8%. The ILS at 20 mg/kg in test [17] was 37.5%.
As for “1,5-Bis-(4-chloro-benzyl)-4-methylsulfanyl-1,5,6,7-tetrahydro-[1,3,5]triazepin-2-one; compound with cisplatin”, the IC50 in [27] came to 72 nM; in test [28] it was 51 nM.
Regarding CISPLATIN, the IC50 in test [29] turned out to be 48 nM; in test [30] it was 61 nM.

(Values after ChEMBL document CHEMBL1128222, “Novel inhibitors for multidrug resistance: 1,3,5-triazacycloheptanes” (J Med Chem, 1995).)
